Data set [1] is described as follows: Cytotoxicity against human NALM6 cells assessed as growth inhibition after 48 hrs by MTT assay. The data set is classed as functional, cell-based. The note with it: NALM-6, 48 h. A digest of the protocol:
(§1)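 Leukemia cells in RPMI 1640 and MCF-7 in DMEM, both with 10% heat-inactivated FBS. HUVECs were grown per the supplier's protocol at passages 3–8. Cultures were kept at 37 °C in humidified 5% CO₂ and seeded at 8 × 10³ cells/well. After 24 h, compounds from fresh DMSO stocks were added over 10^-7 to 10^-3 M. Absorbance was read at 560 nm against untreated cells. IC50 came from concentration–response curves, as mean ± SD of at least three experiments.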
On the technique in general: Formazan colour is commonly taken as a measure of viable cells.

A further data set relates to MCF7. Put plainly: Cytotoxicity against human MCF7 cells assessed as growth inhibition after 48 hrs by MTT assay. The data set is classed as functional, cell-based. The note with it: MCF7, 48 h. Summed up:
as §1

A short description of data set [2]: Cytotoxicity against human HL60 cells assessed as growth inhibition after 48 hrs by MTT assay. In kind it is functional, cell-based. Conditions: HL-60, 48 h. Summed up:
as §1

The next data set has as its system HUVEC. Put plainly: Cytotoxicity against HUVEC assessed as growth inhibition after 48 hrs by MTT assay. The data set is classed as cell-based. The note with it: Homo sapiens. Summed up:
as §1

Data set [3] is described as follows: Therapeutic index, ratio of IC50 for HUVEC to IC50 for human NALM6 cells. The data set is classed as cell-based, NALM-6. The note with it: HUVEC and NALM6 cells, read-out: Ratio IC50.
Data set [4] is described as follows: Therapeutic index, ratio of IC50 for HUVEC to IC50 for human HL60 cells. In kind it is cell-based, HL-60. The note with it: HUVEC and HL60 cells, read-out: Ratio IC50.

One may read the IC50 as the point on the concentration scale where inhibition reaches its midpoint. Consider `C=C1C(=O)N(c2ccccc2)N(C)C1CC` (stereo not given), for which the results for the IC50 (in data set [1]; in the data set on MCF7; in data set [2]) were 576 µM, 185 µM and 750 µM, respectively.
On to `C=C1C(=O)N(c2ccccc2)N(c2ccccc2)C1c1ccccc1` (stereo not given), for which the half-inhibitory concentration (IC50) in data set [1] worked out at 3.82 µM; in the data set with MCF7 it was 4.5 µM; in data set [2], 1.61 µM; in the data set on HUVEC, 4.46 µM.
For `C=C1CN(C)N(c2ccc(Br)cc2)C1=O`, the IC50 in data set [1] was 62 µM; with MCF7, 43.8 µM; in data set [2] it was 51.8 µM.
Consider `C=C1CN(C)N(c2ccc(C)cc2)C1=O`, for which the IC50 in data set [1] came to 90.1 µM; in the data set on MCF7, 59.1 µM; in data set [2], 65.7 µM.
As to `C=C1C(=O)NC(C)C1c1ccc(Br)cc1` (stereo not given), the 50% inhibitory concentration (IC50) was 439 µM in data set [1] and 515 µM in data set [2].
In the case of `C=C1C(=O)N(c2ccccc2)N(C)C1CCCC` (stereo not given), the IC50 in data set [1] is 432 µM; in the data set on MCF7, 235 µM; in data set [2], 460 µM.
The like results for `C=C1CN(C)N(c2ccccc2)C1=O` were, in that order, 56 µM, 56 µM and 45.7 µM.
In the case of `C=C1C(=O)N(c2ccccc2)N(C)C1C` (stereo not given), the IC50 in data set [1] stood at 412 µM; in the data set on MCF7, 153 µM; in data set [2], 531 µM.
As for `C=C1C(=O)N(c2ccccc2)N(C)C1c1ccccc1` (stereo not given), the IC50 in data set [1] is 24.4 µM; with MCF7, 84.4 µM; in data set [2], 40.9 µM.
As to `C=C1C(=O)N(c2ccccc2)N(c2ccccc2)C1CC` (stereo not given), the IC50 in data set [1] came out at 14.9 µM; in the data set with MCF7 it was 20 µM; in data set [2], 8.89 µM; in the data set with HUVEC, 23.9 µM.
As to `C=CC1C(=C)C(=O)N(c2ccccc2)N1c1ccccc1` (stereo not given), the half-maximal inhibitory concentration (IC50) was 0.74 µM in data set [1], 5.1 µM with MCF7, 1.32 µM in data set [2] and 2.73 µM in the data set with HUVEC. Also, in data set [3], the selectivity ratio amounted to 4.
Consider `C=C1C(=O)N(c2ccccc2)N(c2ccccc2)C1CCCC` (stereo not given), for which the half-maximal inhibitory concentration (IC50) in data set [1] turned out to be 29.1 µM; in the data set with MCF7, 25.2 µM; in data set [2], 8.92 µM; with HUVEC, 27 µM.
In the case of `C=C1C(=O)N(c2ccccc2)N(c2ccccc2)C1C` (stereo not given), the IC50 stood at 6.98 µM in data set [1], 12.5 µM in the data set with MCF7, 5.85 µM in data set [2] and 29.9 µM with HUVEC. Besides, the selectivity ratio in data set [4] came out at 5; in data set [3], 4.
On to `C=C1C(=O)N(c2ccccc2)N(C)C1c1ccc(OC)cc1` (stereo not given), for which the IC50 was found to be 49.3 µM in data set [1], 75 µM in the data set with MCF7 and 37.3 µM in data set [2].
As to `C=C1C(=O)N(c2ccccc2)N(C)C1CCCCCCCCC` (stereo not given), the figures for the IC50 (in data set [1]; in the data set with MCF7; in data set [2]) were 57.5 µM, 91.1 µM and 49.9 µM, respectively.
For the compound `C=C1CN(C)N(c2ccc(Cl)cc2)C1=O`, the IC50 worked out at 51.9 µM in data set [1], 45.2 µM in the data set with MCF7 and 38.1 µM in data set [2].
